From ChEMBL document CHEMBL4622977, “A CNS-Targeting Prodrug Strategy for Nuclear Receptor Modulators” (J Med Chem, 2020)
Active and inactive are the calls of the source. No cut-off for these calls is given here.

Key:
[1] = AUC (0.5 to 6 hrs) in C57BL/6 mouse brain assessed as tazarotenic acid level at 9.14 umol/kg, ip by LC-MS/MS analysis; type: ADME, organism-based; parameters: time lower 0.5 hr, dose 9.14 umol/kg, time upper 6 hr, route intraperitoneal; details: in vivo
How it was run: (§1)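 Male wild-type C57BL/6 mice (8−10 weeks, n=3 per time point) received parent drug or equimolar prodrug at […] i.p. in DMSO. Brain and serum were collected at 0.5, 2 and 6 h. Parent acid was quantified by LC-MS/MS against vehicle-tissue standard curves with d₆-sobetirome internal standard. AUC0.5–6 h was computed from the time course; mean ± SEM.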

[2] = AUC (0.5 to 6 hrs) in C57BL/6 mouse serum assessed as tazarotenic acid level at 9.14 umol/kg, ip by LC-MS/MS analysis; type: ADME, organism-based; parameters: time lower 0.5 hr, dose 9.14 umol/kg, time upper 6 hr, route intraperitoneal; details: in vivo; how it was run: as §1
[3] = Brain to serum concentration ratio, Kp of the compound in C57BL/6 mouse assessed as tazarotenic acid level at 9.14 umol/kg, ip by LC-MS/MS analysis; type: ADME, organism-based
How it was run: (§2)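 Brain-to-serum ratio Kp was calculated from brain and serum parent-drug AUC0.5–6 h (ng/g*h). These AUCs came from male C57BL/6 mice (n=3 per time point) given parent drug or equimolar prodrug at […] i.p. in DMSO, sampled at 0.5, 2 and 6 h. Parent acid was quantified by LC-MS/MS with d₆-sobetirome internal standard.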

[4] = Prodrug conversion in C57BL/6 mouse brain assessed as tazarotenic acid level at 9.14 umol/kg, ip measured after 1 hr in presence of FAAH inhibitor PF-3845 by LC-MS/MS analysis; type: ADME, organism-based; details: in vivo
How it was run: (§3)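 Male C57BL/6 mice (n=3) received PF-3845 at 1 mg/kg i.p., then prodrug at […] i.p. 1 h later; comparators received prodrug alone. Vehicle was DMSO. Whole brain was taken 1 h after prodrug and homogenized in water with d₆-sobetirome internal standard. It was extracted with EtOAc/MeCN and parent acid was measured by LC-MS/MS; mean ± SEM, 2-tailed unpaired t test.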

Mus musculus [5] = assay: In vivo agonist activity at RAR in C57BL/6 mouse assessed upregulation of Adam10 gene expression in brain at 9.14 umol/kg, ip administered once daily for 7 days by Trizol reagent based RT-qPCR analysis; type: functional, organism-based
How it was run: (§4)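 Male C57BL/6 mice (n=5) were dosed once daily for 7 days i.p. with parent drug at […], equimolar prodrug, or vehicle. The vehicle was 1:1:8 Kolliphor:NMP:water. Target gene expression was compared between groups per tissue by 2-tailed unpaired t test.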

[6] = Hepatotoxicity in C57BL/6 mouse assessed effect on Rarres2 gene expression at 9.14 umol/kg, ip administered once daily for 7 days by Trizol reagent based RT-qPCR analysis; details: in vivo, 168 h
[7] = AUC (0.5 to 6 hrs) in C57BL/6 mouse serum at 9.14 umol/kg, ip by LC-MS/MS analysis; type: ADME, organism-based; parameters: time upper 6 hr, dose 9.14 umol/kg, time lower 0.5 hr, route intraperitoneal; details: in vivo; how it was run: as §1
[8] = mouse, in vivo, ip
in vivo = details: C57BL/6, mouse, brain/serum, ip, 9.14 umol/kg
Mus musculus [9] = assay: In vivo agonist activity at PPAR in C57BL/6 mouse assessed upregulation of Pgc1-alpha gene expression at 9.14 umol/kg, ip administered once daily for 7 days by Trizol reagent based RT-qPCR analysis; type: functional, organism-based; how it was run: as §4
[10] = Renal toxicity in C57BL/6 mouse assessed effect on Fasn gene expression in kidney at 9.14 umol/kg, ip administered once daily for 7 days by Trizol reagent based RT-qPCR analysis; type: organism-based; details: in vivo, 168 h; how it was run: as §4
[11] = AUC (0.5 to 6 hrs) in C57BL/6 mouse brain assessed as 2-(4-(4-hydroxy-3-isopropyl-5-((4-nitrophenyl)ethynyl)-benzyl)-3,5-dimethylphenoxy)acetic acid level at 9.14 umol/kg, ip by LC-MS/MS analysis; type: ADME, organism-based; parameters: time upper 6 hr, time lower 0.5 hr, dose 9.14 umol/kg, route intraperitoneal; details: in vivo; how it was run: as §1
[12] = AUC (0.5 to 6 hrs) in C57BL/6 mouse serum assessed as 2-(4-(4-hydroxy-3-isopropyl-5-((4-nitrophenyl)ethynyl)-benzyl)-3,5-dimethylphenoxy)acetic acid level at 9.14 umol/kg, ip by LC-MS/MS analysis; type: ADME, organism-based; parameters: time 0.5-6 hr, dose 9.14 umol/kg, route intraperitoneal; details: in vivo; how it was run: as §1
[13] = Brain to serum concentration ratio, Kp of the compound in C57BL/6 mouse assessed as 2-(4-(4-hydroxy-3-isopropyl-5-((4-nitrophenyl)ethynyl)-benzyl)-3,5-dimethylphenoxy)acetic acid level at 9.14 umol/kg, ip by LC-MS/MS analysis; type: ADME, organism-based; how it was run: as §2
[14] = Prodrug conversion in C57BL/6 mouse brain assessed as 2-(4-(4-hydroxy-3-isopropyl-5-((4-nitrophenyl)ethynyl)-benzyl)-3,5-dimethylphenoxy)acetic acid level at 9.14 umol/kg, ip measured after 1 hr in presence of FAAH inhibitor PF-3845 by LC-MS/MS analysis; type: ADME, organism-based; details: in vivo; how it was run: as §3
[15] = AUC (0.5 to 6 hrs) in C57BL/6 mouse brain assessed as bexarotene level at 9.14 umol/kg, ip by LC-MS/MS analysis; type: ADME, organism-based; parameters: dose 9.14 umol/kg, time 0.5-6 hr, route intraperitoneal; details: in vivo, BLD = below limit of detection; how it was run: as §1
[16] = AUC (0.5 to 6 hrs) in C57BL/6 mouse serum assessed as bexarotene level at 9.14 umol/kg, ip by LC-MS/MS analysis; type: ADME, organism-based; parameters: dose 9.14 umol/kg, time 0.5-6 hr, route intraperitoneal; details: in vivo; how it was run: as §1
[17] = Prodrug conversion in C57BL/6 mouse brain assessed as bexarotene level at 9.14 umol/kg, ip measured after 1 hr in presence of FAAH inhibitor PF-3845 by LC-MS/MS analysis; type: ADME, organism-based; details: in vivo; how it was run: as §3
[18] = AUC (0.5 to 6 hrs) in C57BL/6 mouse brain assessed as GW3965 level at 9.14 umol/kg, ip by LC-MS/MS analysis; type: ADME, organism-based; parameters: dose 9.14 umol/kg, time 0.5-6 hr, route intraperitoneal; details: in vivo, BLD = below limit of detection; how it was run: as §1
[19] = AUC (0.5 to 6 hrs) in C57BL/6 mouse serum assessed as GW3965 level at 9.14 umol/kg, ip by LC-MS/MS analysis; type: ADME, organism-based; parameters: time 0.5-6 hr, dose 9.14 umol/kg, route intraperitoneal; details: in vivo; how it was run: as §1
[20] = Prodrug conversion in C57BL/6 mouse brain assessed as GW3965 level at 9.14 umol/kg, ip measured after 1 hr in presence of FAAH inhibitor PF-3845 by LC-MS/MS analysis; type: ADME, organism-based; details: in vivo; how it was run: as §3

CNC(=O)c1ccc(C#Cc2ccc3c(c2)C(C)(C)CCS3)nc1
AUC [1]: 104 ng·h/g | AUC [2]: 51.34 ng·h/g | Kp [3]: 2.03 | Drug metabolism [4]: Metabolite_Notdetected | Activity (Mus musculus [5]): Active | Activity [6]: Non-Toxic

Cc1cc(SCc2sc(-c3ccc(C(F)(F)F)cc3)nc2C)ccc1OCC(=O)O [GW501516]
AUC [7]: 2330 ng·h/g | AUC [8]: 41.8 ng·h/g | Kp (in vivo): 0.018

O=C(O)Cc1cc(I)c(Oc2ccc(O)c(I)c2)c(I)c1 [TIRATRICOL]
AUC [7]: 5108 ng·h/g

CCO[C@@H](Cc1ccc(OCCc2ccc(OS(C)(=O)=O)cc2)cc1)C(=O)O [TESAGLITAZAR]
AUC [7]: 2107 ng·h/g | Activity (Mus musculus [9]): inactive | Activity [10]: Toxic | AUC [8]: 7.3 ng·h/g | Kp (in vivo): 0.004

CNC(=O)COc1cc(C)c(Cc2cc(C#Cc3ccc([N+](=O)[O-])cc3)c(O)c(C(C)C)c2)c(C)c1
AUC [11]: 73.8 ng·h/g | AUC [12]: 49.5 ng·h/g | Kp [13]: 1.5 | Drug metabolism [14]: Metabolite_Notdetected

C=C(c1ccc(C(=O)NC)cc1)c1cc2c(cc1C)C(C)(C)CCC2(C)C
AUC [15]: Bld | AUC [16]: 4.933 ng·h/g | Drug metabolism [17]: Metabolite_Notdetected

CNC(=O)Cc1cccc(OCCCN(Cc2cccc(C(F)(F)F)c2Cl)CC(c2ccccc2)c2ccccc2)c1
AUC [18]: Bld | AUC [19]: 155.4 ng·h/g | Drug metabolism [20]: Metabolite_Notdetected

CC/C(=C(\c1ccc(O)cc1)c1ccc(/C=C/C(=O)O)cc1)c1ccccc1
AUC [7]: 169.3 ng·h/g | AUC [8]: 228.2 ng·h/g | Kp (in vivo): 1.35
